According to ChEMBL document CHEMBL4346653, “A2B Adenosine Receptor Antagonists with Picomolar Potency” (J Med Chem, 2019):

Columns and labels:
Homo sapiens [1] = organism: Homo sapiens; experiment: Selectivity index, ratio of Ki for displacement of [3H]PSB-11 from recombinant human A3 adenosine receptor expressed in CHO cell membranes to Ki for displacement of [3H]PSB-603 from recombinant human A2B adenosine receptor expressed in CHO cell membranes
Adenosine receptor A1 [2] = target: T1, Adenosine receptor A1 (Homo sapiens, UniProt P30542); experiment: Displacement of [3H]CCPA from recombinant human A1 adenosine receptor expressed in CHO cell membranes measured after 90 mins in presence of adenosine deaminase by liquid scintillation counting method
T1 sequence (P30542 whole entry): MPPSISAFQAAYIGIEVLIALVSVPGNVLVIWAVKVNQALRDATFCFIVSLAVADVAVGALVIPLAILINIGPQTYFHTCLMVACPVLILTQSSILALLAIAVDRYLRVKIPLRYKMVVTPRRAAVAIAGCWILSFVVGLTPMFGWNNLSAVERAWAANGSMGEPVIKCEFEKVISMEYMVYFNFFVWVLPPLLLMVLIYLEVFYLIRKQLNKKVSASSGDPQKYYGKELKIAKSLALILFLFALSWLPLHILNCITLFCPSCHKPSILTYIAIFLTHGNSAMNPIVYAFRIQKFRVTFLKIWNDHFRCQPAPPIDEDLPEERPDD
Summary of the method: (§1)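 Competition binding on membranes of cells recombinantly expressing the human receptor (CHO or HEK cells), with tritiated radioligand per subtype: [3H]PSB-603 for A2B, [3H]MSX-2 for A2A, [3H]CCPA for A1, [3H]PSB-11 for A3. Ki ± SEM from n = 3, some from extrapolated curves. Weak binders are reported as % inhibition of radioligand binding at 1 μM.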

Adenosine receptor A3 [3] = target: T2, Adenosine receptor A3 (Homo sapiens, UniProt P0DMS8); experiment: Displacement of [3H]PSB-11 from recombinant human A3 adenosine receptor expressed in CHO cell membranes measured after 45 mins in presence of adenosine deaminase by liquid scintillation counting method; summary of the method: as §1
T2 sequence (P0DMS8 whole entry): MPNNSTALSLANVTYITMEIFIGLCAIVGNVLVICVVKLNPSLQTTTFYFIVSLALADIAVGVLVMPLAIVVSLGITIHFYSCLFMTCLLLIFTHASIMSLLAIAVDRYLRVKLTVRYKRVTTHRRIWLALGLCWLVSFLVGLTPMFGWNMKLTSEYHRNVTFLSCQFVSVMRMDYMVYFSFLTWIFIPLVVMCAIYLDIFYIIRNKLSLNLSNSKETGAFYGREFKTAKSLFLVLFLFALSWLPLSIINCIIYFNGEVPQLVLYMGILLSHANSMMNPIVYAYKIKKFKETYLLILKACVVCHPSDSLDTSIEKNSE

[4] = target: T3, Adenosine receptor A1 (Homo sapiens) (UniProt P30542); experiment: Displacement of [3H]CCPA from recombinant human A1 adenosine receptor expressed in CHO cell membranes at 1 uM measured after 90 mins in presence of adenosine deaminase by liquid scintillation counting method relative to control
T3 sequence (whole entry): T1 sequence (P30542 whole entry)
Summary of the method: (§2)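 Single-point competition binding at human AR subtype membranes, each against its own tritiated radioligand. The test compound is given at 1 μM, and the result is reported as percent inhibition of radioligand binding. The radioligand-specific footnotes give n = 3.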

Adenosine receptor A2b [5] = target: T4, Adenosine receptor A2b (Homo sapiens, UniProt P29275); experiment: Displacement of [3H]PSB-603 from recombinant human A2B adenosine receptor expressed in CHO cell membranes measured after 75 mins in presence of adenosine deaminase by liquid scintillation counting method; summary of the method: as §1
T4 sequence (P29275 whole entry): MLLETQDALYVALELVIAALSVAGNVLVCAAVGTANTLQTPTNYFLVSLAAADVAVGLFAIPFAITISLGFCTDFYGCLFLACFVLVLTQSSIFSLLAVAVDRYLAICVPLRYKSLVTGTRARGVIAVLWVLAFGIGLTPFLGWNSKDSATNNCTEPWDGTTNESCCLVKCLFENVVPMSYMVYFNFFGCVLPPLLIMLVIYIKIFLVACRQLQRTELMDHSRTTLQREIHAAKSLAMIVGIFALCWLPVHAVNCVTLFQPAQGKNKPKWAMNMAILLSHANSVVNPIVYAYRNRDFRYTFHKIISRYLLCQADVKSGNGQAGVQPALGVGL

Adenosine receptor A2a [6] = target: T5, Adenosine receptor A2a (Homo sapiens, UniProt P29274); experiment: Displacement of [3H]MSX-2 from recombinant human A2A adenosine receptor expressed in CHO cell membranes measured after 30 mins in presence of adenosine deaminase by liquid scintillation counting method; summary of the method: as §1
T5 sequence (P29274 whole entry): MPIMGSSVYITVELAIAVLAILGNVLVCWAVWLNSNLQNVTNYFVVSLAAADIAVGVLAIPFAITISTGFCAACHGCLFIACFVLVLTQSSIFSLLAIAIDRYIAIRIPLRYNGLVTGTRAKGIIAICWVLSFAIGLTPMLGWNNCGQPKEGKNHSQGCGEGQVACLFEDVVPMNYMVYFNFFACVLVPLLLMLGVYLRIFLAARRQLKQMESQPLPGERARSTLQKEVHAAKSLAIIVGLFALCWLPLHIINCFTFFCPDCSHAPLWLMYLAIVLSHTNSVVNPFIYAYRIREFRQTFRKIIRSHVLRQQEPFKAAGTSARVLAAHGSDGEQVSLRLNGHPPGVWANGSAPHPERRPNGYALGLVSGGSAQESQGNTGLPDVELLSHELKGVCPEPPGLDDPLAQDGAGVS

Homo sapiens [7] = organism: Homo sapiens; experiment: Selectivity index, ratio of Ki for displacement of [3H]MSX-2 from recombinant human A2A adenosine receptor expressed in CHO cell membranes to Ki for displacement of [3H]PSB-603 from recombinant human A2B adenosine receptor expressed in CHO cell membranes
Homo sapiens [8] = organism: Homo sapiens; experiment: Selectivity index, ratio of Ki for displacement of [3H]CCPA from recombinant human A1 adenosine receptor expressed in CHO cell membranes to Ki for displacement of [3H]PSB-603 from recombinant human A2B adenosine receptor expressed in CHO cell membranes
Adenosine receptor A2a [9] = target: T5, Adenosine receptor A2a; experiment: Displacement of [3H]MSX-2 from recombinant human A2A adenosine receptor expressed in CHO cell membranes at 1 uM measured after 30 mins in presence of adenosine deaminase by liquid scintillation counting method relative to control; summary of the method: as §2
[10] = target: T6, Adenosine receptor A3 (Homo sapiens) (UniProt P0DMS8); experiment: Displacement of [3H]PSB-11 from recombinant human A3 adenosine receptor expressed in CHO cell membranes at 1 uM measured after 45 mins in presence of adenosine deaminase by liquid scintillation counting method relative to control; summary of the method: as §2
T6 sequence (whole entry): T2 sequence (P0DMS8 whole entry)

Adenosine receptor A1 [11] = target: T7, Adenosine receptor A1 (Mus musculus, UniProt Q60612); experiment: Displacement of [3H]CCPA from recombinant mouse A1 adenosine receptor expressed in CHO cell membranes measured after 90 mins in presence of adenosine deaminase by liquid scintillation counting method
T7 sequence (Q60612 whole entry): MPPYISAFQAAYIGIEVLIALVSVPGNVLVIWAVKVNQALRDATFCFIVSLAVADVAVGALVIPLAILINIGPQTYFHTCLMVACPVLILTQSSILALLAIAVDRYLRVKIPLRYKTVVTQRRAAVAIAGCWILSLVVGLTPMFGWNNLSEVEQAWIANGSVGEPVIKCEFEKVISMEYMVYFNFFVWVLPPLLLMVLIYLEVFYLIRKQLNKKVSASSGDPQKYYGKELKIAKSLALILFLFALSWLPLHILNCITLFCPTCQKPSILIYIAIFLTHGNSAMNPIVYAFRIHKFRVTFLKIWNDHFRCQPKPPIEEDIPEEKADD

Adenosine receptor A2b [12] = target: T8, Adenosine receptor A2b (Mus musculus, UniProt Q60614); experiment: Displacement of [3H]PSB-603 from recombinant mouse A2B adenosine receptor expressed in CHO cell membranes measured after 75 mins in presence of adenosine deaminase by liquid scintillation counting method
T8 sequence (Q60614 whole entry): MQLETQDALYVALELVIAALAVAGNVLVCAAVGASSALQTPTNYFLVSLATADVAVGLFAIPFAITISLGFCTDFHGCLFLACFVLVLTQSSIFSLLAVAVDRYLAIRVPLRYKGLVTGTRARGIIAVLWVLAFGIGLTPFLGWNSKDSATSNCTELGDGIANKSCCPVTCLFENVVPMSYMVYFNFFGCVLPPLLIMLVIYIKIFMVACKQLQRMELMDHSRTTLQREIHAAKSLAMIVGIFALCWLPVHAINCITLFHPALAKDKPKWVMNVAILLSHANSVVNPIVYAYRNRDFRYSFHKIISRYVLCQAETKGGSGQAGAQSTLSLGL

[13] = Selectivity ratio of Ki for displacement of [3H]PSB-603 from recombinant mouse A2B adenosine receptor expressed in CHO cell membranes to Ki for displacement of [3H]PSB-603 from recombinant human A2B adenosine receptor expressed in CHO cell membranes
[14] = target: T9, Adenosine receptor A3 (Mus musculus) (UniProt Q61618); experiment: Displacement of [3H]NECA from recombinant mouse A3 adenosine receptor expressed in CHO cell membranes at 1 uM measured after 180 mins in presence of adenosine deaminase by liquid scintillation counting method relative to control
T9 sequence (whole entry): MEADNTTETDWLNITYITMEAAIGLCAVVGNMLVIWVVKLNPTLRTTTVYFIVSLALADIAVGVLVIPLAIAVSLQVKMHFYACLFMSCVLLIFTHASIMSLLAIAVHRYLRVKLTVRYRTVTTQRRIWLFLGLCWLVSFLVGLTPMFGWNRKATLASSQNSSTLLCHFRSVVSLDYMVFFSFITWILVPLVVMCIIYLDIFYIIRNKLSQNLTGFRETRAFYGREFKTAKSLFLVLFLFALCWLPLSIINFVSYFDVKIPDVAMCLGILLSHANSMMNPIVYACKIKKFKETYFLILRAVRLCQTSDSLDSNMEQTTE

[15] = target: T10, Adenosine receptor A2b (Homo sapiens) (UniProt P29275); experiment: Competitive antagonist activity at recombinant human A2B adenosine receptor expressed in CHO cells assessed as reduction in NECA-induced […] cAMP accumulation preincubated for 10 mins followed by NECA stimulation for 15 mins […] and measured after 15 mins; assay type: functional, cell-based
T10 sequence (whole entry): T4 sequence (P29275 whole entry)

Adenosine receptor A3 [16] = target: T11, Adenosine receptor A3 (Mus musculus, UniProt Q61618); experiment: Displacement of [3H]NECA from recombinant mouse A3 adenosine receptor expressed in CHO cell membranes measured after 180 mins in presence of adenosine deaminase by liquid scintillation counting method
T11 sequence (Q61618 whole entry): T9 sequence (whole entry)

Mus musculus = organism: Mus musculus; experiment: Selectivity ratio of Ki for displacement of [3H]CCPA from recombinant mouse A1 adenosine receptor expressed in CHO cell membranes to Ki for displacement of [3H]PSB-603 from recombinant mouse A2B adenosine receptor expressed in CHO cell membranes

SMILES	Ki (Adenosine receptor A1 [2])	Ki (Adenosine receptor A3 [3])	inhibition [4]	Ki (Adenosine receptor A2b [5])	Ki (Adenosine receptor A2a [6])	inhibition (Adenosine receptor A2a [9])	inhibition [10]	Ki (Adenosine receptor A1 [11])	Ki (Adenosine receptor A2b [12])	inhibition [14]	Kb [15]	Ki (Adenosine receptor A3 [16])	Ratio Ki (Homo sapiens [1])	Ratio Ki (Homo sapiens [7])	Ratio Ki (Homo sapiens [8])	Ratio Ki [13]	Ratio Ki (Mus musculus)
CCCn1c(=O)[nH]c2nc(-c3ccc(S(=O)(=O)N4CCN(Cc5ccc(C(=O)O)cc5)CC4)cc3)[nH]c2c1=O	> 1000 nM	> 1000 nM	12%	96.7 nM	1160 nM	–	-7%	–	–	–	–	–	10	10	10	–	–
CCCn1c(=O)[nH]c2nc(-c3ccc(S(=O)(=O)N4CCN(c5ccc(OC)c(Cl)c5)CC4)cc3)[nH]c2c1=O	> 1000 nM	> 1000 nM	23%	0.352 nM	> 1000 nM	31%	1%	–	–	–	–	–	> 2840	> 2840	> 2840	–	–
CCCn1c(=O)[nH]c2nc(-c3ccc(S(=O)(=O)N4CCN(c5cccc(Br)c5)CC4)cc3)[nH]c2c1=O	> 1000 nM	> 1000 nM	-1%	0.234 nM	> 1000 nM	24%	27%	–	–	–	–	–	> 4270	> 4270	> 4270	–	–
CCCn1c(=O)[nH]c2nc(-c3ccc(S(=O)(=O)N4CCN(c5ccc(Cl)cc5F)CC4)cc3)[nH]c2c1=O	> 1000 nM	> 1000 nM	9%	1.91 nM	> 1000 nM	6%	14%	–	–	–	–	–	> 500	> 500	> 500	–	–
CCCn1c(=O)[nH]c2nc(-c3ccc(S(=O)(=O)N4CCN(C(C)c5ccccc5)CC4)cc3)[nH]c2c1=O (stereo not given)	≥ 1000 nM	> 1000 nM	42%	8.34 nM	≥ 1000 nM	42%	0%	–	–	–	–	–	> 120	> 120	> 120	–	–
CCCn1c(=O)[nH]c2nc(-c3ccc(S(=O)(=O)N4CCN(c5ccccc5F)CC4)cc3)[nH]c2c1=O	> 1000 nM	> 1000 nM	13%	3.22 nM	> 1000 nM	27%	9%	–	–	–	–	–	> 310	> 310	> 310	–	–
CCCn1c(=O)[nH]c2nc(-c3ccc(S(=O)(=O)N4CCN(c5ccc(C)cc5)CC4)cc3)[nH]c2c1=O	> 1000 nM	> 1000 nM	12%	0.706 nM	> 1000 nM	34%	25%	–	–	–	–	–	> 1420	> 1420	> 1420	–	–

Further lines, with some results ahead:

Ki (Adenosine receptor A1 [2])	Ki (Adenosine receptor A3 [3])	inhibition [4]	Ki (Adenosine receptor A2b [5])	Ki (Adenosine receptor A2a [6])	inhibition (Adenosine receptor A2a [9])	inhibition [10]	Ki (Adenosine receptor A1 [11])	Ki (Adenosine receptor A2b [12])	inhibition [14]	Kb [15]	Ki (Adenosine receptor A3 [16])	SMILES	Ratio Ki (Homo sapiens [1])	Ratio Ki (Homo sapiens [7])	Ratio Ki (Homo sapiens [8])	Ratio Ki [13]	Ratio Ki (Mus musculus)
> 1000 nM	> 1000 nM	34%	1.24 nM	> 1000 nM	30%	21%	–	–	–	–	–	CCCn1c(=O)[nH]c2nc(-c3ccc(S(=O)(=O)N4CCN(c5ccc(OC)c(F)c5)CC4)cc3)[nH]c2c1=O	> 800	> 800	> 800	–	–
928 nM	> 1000 nM	–	0.148 nM	92.4 nM	–	23%	107 nM	0.901 nM	5%	0.201 nM	> 1000 nM	CCCn1c(=O)[nH]c2nc(-c3ccc(S(=O)(=O)N4CCN(Cc5cccc(Br)c5)CC4)cc3)[nH]c2c1=O	–	620	620	1.5 to 6	> 120
> 1000 nM	53.5 nM	21%	0.342 nM	1000 nM	42%	–	–	–	–	–	–	CCCn1c(=O)[nH]c2nc(-c3ccc(S(=O)(=O)N4CCN(c5cccc(Cl)c5)CC4)cc3)[nH]c2c1=O	160	–	–	–	–
> 1000 nM	> 1000 nM	24%	0.159 nM	2990 nM	–	36%	–	–	–	–	–	CCCn1c(=O)[nH]c2nc(-c3ccc(S(=O)(=O)N4CCN(c5ccc(I)cc5)CC4)cc3)[nH]c2c1=O	> 6290	> 6290	> 6290	–	–
326 nM	> 1000 nM	–	0.473 nM	403 nM	–	27%	–	–	–	–	–	CCCn1c(=O)[nH]c2nc(-c3ccc(S(=O)(=O)N4CCN(Cc5ccc(Br)c(F)c5)CC4)cc3)[nH]c2c1=O	–	–	690	–	–
